pIC50: −log10 of the molar value.
Assays:
EglN1 [1] = target: T1, EglN1 (Homo sapiens, UniProt Q9GZT9); type: biochemical
EglN2 [2] = target: T2, EglN2 (Homo sapiens, UniProt Q96KS0); type: biochemical; settings: standard assay conditions, 10 μM 2-OG
EglN3 = EglN3 (Homo sapiens, UniProt Q9H6Z9); type: biochemical; settings: standard assay conditions, 10 μM 2-OG
collagen P4H-I [3] = test: Inhibition of collagen P4H-I, 14CO2 release; type: biochemical, human; settings: in vitro; 100 µM 2-oxo-[1-14C]glutarate
Tet1 = test: Inhibition of Tet1, 14CO2 release, double stranded oligonucleotide substrate; type: biochemical, murine; settings: in vitro; 120 µM 2-oxo-[1-14C]glutarate
Tet2 = test: Inhibition of Tet2, 14CO2 release, double stranded oligonucleotide substrate; type: biochemical, murine; settings: in vitro; 120 µM 2-oxo-[1-14C]glutarate
FIH = test: Inhibition of FIH, 14CO2 release, synthetic peptide substrate; type: biochemical, human; settings: in vitro; 10 µM 2-oxo-[1-14C]glutarate
[4] = system: JMJD2D histone demethylase; test: JMJD2D histone demethylase activity; type: biochemical; settings: data not shown; for Inhibition of JMJD2D histone demethylase (in words): in vitro
EglN1 [5] = target: T1, EglN1; type: biochemical; remark: listed apart in the source
EglN2 [6] = target: T2, EglN2; type: biochemical; settings: low mM concentrations, reactions lacking exogenous 2-OG
collagen P4H-I [7] = type: biochemical, human; settings: no exogenous 2-OG
[8] = system: HIF in IDH1 R132H immortalized human astrocytes; type: cell-based; settings: 21% oxygen, increasing amounts for 16 hours
Method in brief: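 Immortalized human astrocytes (passage 10) expressing wild-type or mutant IDH1 were dosed with test compound for 16 h before lysis in 50 mM Tris pH 8.0, 120 mM NaCl, 0.5% NP-40 with protease inhibitors. Extracts were run on 10% SDS-PAGE and transferred to nitrocellulose. Blots were blocked in TBS/5% milk, probed with anti-HIF1α monoclonal antibody, and detected by HRP-secondary chemiluminescence.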

T2 sequence (Q96KS0 whole entry): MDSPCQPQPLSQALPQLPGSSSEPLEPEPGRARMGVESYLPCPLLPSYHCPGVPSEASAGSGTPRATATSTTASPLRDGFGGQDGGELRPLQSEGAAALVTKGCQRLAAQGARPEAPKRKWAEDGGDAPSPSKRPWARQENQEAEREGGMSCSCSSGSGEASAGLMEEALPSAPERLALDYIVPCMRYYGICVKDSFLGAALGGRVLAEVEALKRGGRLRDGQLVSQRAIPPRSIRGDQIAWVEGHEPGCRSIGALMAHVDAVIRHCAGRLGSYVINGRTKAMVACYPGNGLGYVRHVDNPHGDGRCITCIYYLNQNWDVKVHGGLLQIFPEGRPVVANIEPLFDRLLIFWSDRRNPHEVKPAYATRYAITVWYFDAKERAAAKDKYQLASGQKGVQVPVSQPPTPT
T1 sequence (Q9GZT9 whole entry): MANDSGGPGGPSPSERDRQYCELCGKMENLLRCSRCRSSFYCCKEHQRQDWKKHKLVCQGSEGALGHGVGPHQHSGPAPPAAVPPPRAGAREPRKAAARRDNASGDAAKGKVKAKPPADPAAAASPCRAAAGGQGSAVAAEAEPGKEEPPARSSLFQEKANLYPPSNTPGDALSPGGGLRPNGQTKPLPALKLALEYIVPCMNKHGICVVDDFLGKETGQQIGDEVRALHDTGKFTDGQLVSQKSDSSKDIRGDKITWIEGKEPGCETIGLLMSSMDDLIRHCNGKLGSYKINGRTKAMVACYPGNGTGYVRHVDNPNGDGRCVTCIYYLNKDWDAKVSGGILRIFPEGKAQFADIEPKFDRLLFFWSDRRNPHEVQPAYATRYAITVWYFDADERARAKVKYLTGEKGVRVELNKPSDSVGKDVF
EglN3, sequence (Q9H6Z9 whole entry): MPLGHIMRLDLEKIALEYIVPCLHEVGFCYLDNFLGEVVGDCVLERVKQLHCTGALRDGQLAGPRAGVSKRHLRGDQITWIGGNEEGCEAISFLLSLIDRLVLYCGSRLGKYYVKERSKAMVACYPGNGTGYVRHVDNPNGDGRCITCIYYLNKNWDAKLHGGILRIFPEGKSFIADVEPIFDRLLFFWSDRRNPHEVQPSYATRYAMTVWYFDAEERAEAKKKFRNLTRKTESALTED

Row | Inhibition of EglN1 (in words) (EglN1 [1]; standard assay conditions, 10 μM 2-OG) | Inhibition of EglN2 (in words) (EglN2 [2]) | Inhibition of EglN3 (in words) (EglN3) | Inhibition of TET1 methyl cytosine hydroxylase (in words) (Tet1) | Inhibition of TET2 methyl cytosine hydroxylase (in words) (Tet2) | Inhibition of HIF asparaginyl hydroxylase FIH (in words) (FIH) | Inhibition of JMJD2D histone demethylase (in words) [4] | Prolyl hydroxylation of HIF1α by EglN1 (EglN1 [5]; increasing R-2HG with 10 μM 2-OG, concentrations as high as 100 mM) | Promotion of EglN1 activity (EglN1 [5]; low mM concentrations, reactions lacking exogenous 2-OG) | Promotion of EglN2 activity (EglN2 [6]) | Release of 14CO2 in EglN1 assays (EglN1 [1]; increasing amounts of R-2HG added to 10 μM 2-oxo-[1-14C]glutarate) | pIC50 (EglN2 [2]; read-out: IC50, EglN2 inhibition) | pIC50 (EglN3; read-out: IC50, EglN3 inhibition) | Promotion of JMJD2D histone demethylase activity [4] | Promotion of collagen prolyl 4-hydroxylase activity (collagen P4H-I [7]) | Compound | Inhibition of collagen prolyl 4-hydroxylases (in words) (collagen P4H-I [3]) | Resistance of R132H-expressing cells to the agent (HIF immunoblot) [8]
1 | micromolar to low millimolar inhibitor | micromolar to low millimolar inhibitor | micromolar to low millimolar inhibitor | inhibit | inhibit | inhibit | inhibit | – | – | – | – | – | – | – | – | O=C(O)CC[C@H](O)C(=O)O [S-2HG, S-2-hydroxyglutarate] | inhibit | –
2 | – | – | – | inhibit | inhibit | inhibit | inhibit | without decreasing | promoted | promoted | progressively decreased | < 2.30 | < 2.30 | did not promote | did not promote | O=C(O)CC[C@@H](O)C(=O)O [R-2HG, R-2-hydroxyglutarate] | inhibit | –
3 | – | – | – | – | – | – | – | – | – | – | – | – | – | – | – | COC(=O)CNC(=O)C(=O)OC [DMOG] | – | relatively resistant
